Activity, IC50 and DC50 data for 4 compounds are collected here from ChEMBL document CHEMBL4311951, “Potent and Preferential Degradation of CDK6 via Proteolysis Targeting Chimera Degraders” (J Med Chem, 2019).

The source made the active and inactive calls. The rule behind the calls is not given here.

What is called IC50 is the concentration that gives 50% inhibition. Lower therefore signals greater potency in that assay. A word on the DC50: it is the concentration at which degradation of the target reaches its halfway point.

The test system of data set [1] is RPMI-8226. Kind of data set: Antiproliferative activity against human RPMI8226 cells after 84 hrs by CCK8 assay. Format: functional, cell-based. Summed up: (§1)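 Suspension haematopoietic lines seeded in triplicate in 96-well plates; drug stock added immediately to the final concentrations. After 84 h culture, CCK-8 reagent added and absorbance at OD450 nm read after 2 h incubation.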
In general terms: Tetrazolium dyes change colour on reduction, which living cells bring about.

Data set [2] concerns HL-60. Kind of data set: Antiproliferative activity against human HL60 cells after 84 hrs by CCK8 assay. Format: functional, cell-based. Summed up:
as §1

Data set [3] deals with THP-1. Kind of data set: Antiproliferative activity against human THP1 cells after 84 hrs by CCK8 assay. Format: functional, cell-based. Summed up: as §1
Data set [4] is filed under the species Homo sapiens. Kind of data set: (§2) Antiproliferative activity against human Mino cells after 84 hrs by CCK8 assay. Format: functional, cell-based. Put shortly:
as §1

For data set [5], the system named is MM1.S. Kind of data set: Antiproliferative activity against human MM1S cells after 84 hrs by CCK8 assay. Format: functional, cell-based. Summed up:
as §1

Data set [6] has as its system JeKo-1. Kind of data set: Antiproliferative activity against human JeKo1 cells after 84 hrs by CCK8 assay. Format: functional, cell-based. Summed up:
as §1

A short description of data set [7]: as §2. Format: functional, cell-based. Summed up:
as §1

For data set [8], the target named is Protein cereblon/Epidermal growth factor receptor (Homo sapiens, UniProt P00533+Q96SW2). Kind of data set: Induction of CRBN-mediated EGFR degradation in human U251 cells at 500 nM after 4 hrs […]. The settings on record: 0.5 µM. Format: cell-based. Put shortly:
(§3)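 U251 cells grown to 70–80% confluency, exposed to 500 nM degrader or DMSO for 4 h. Harvested by trypsinization, washed in cold PBS, lysed in RIPA on ice 30 min. Lysates BCA-quantified, acetone-precipitated, TMT-labelled and analysed by MS2 quantitation.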

Data set [9] has as its target Protein cereblon/Cyclin-dependent kinase 2 (Homo sapiens, UniProt P24941+Q96SW2). Kind of data set: Induction of CRBN-mediated CDK2 degradation in human U251 cells at 500 nM after 4 hrs by immunoblot analysis. Format: cell-based. The settings on record: 0.5 µM.
The target of data set [10] is Protein cereblon/Cyclin-dependent kinase 4 (Homo sapiens, UniProt P11802+Q96SW2). Kind of data set: Induction of CRBN-mediated CDK4 degradation in human U251 cells after 24 hrs by immunoblot analysis. Format: cell-based. On the technique in general: A western blot detects proteins with antibodies after separation by electrophoresis.
The target in data set [11] is Protein cereblon/Cyclin-dependent kinase 9 (Homo sapiens, UniProt P50750+Q96SW2). Kind of data set: Induction of CRBN-mediated CDK9 degradation in human U251 cells at 500 nM after 4 hrs […]. Format: cell-based. The settings on record: 0.5 µM. Put shortly:
as §3

The target in data set [12] is Protein cereblon/Cyclin-dependent kinase 1 (Homo sapiens, UniProt P06493+Q96SW2). Kind of data set: Induction of CRBN-mediated CDK1 degradation in human U251 cells at 500 nM after 4 hrs […]. Format: cell-based. The settings on record: 0.5 µM. Summed up:
as §3

Data set [13] has as its target Protein cereblon/G1/S-specific cyclin-D1 (Homo sapiens, UniProt P24385+Q96SW2). Kind of data set: Induction of CRBN-mediated CCND1 degradation in human U251 cells at 500 nM after 4 hrs by […]. Format: cell-based. The settings on record: 0.5 µM. Summed up: as §3
The target of data set [14] is Protein cereblon/Cyclin-dependent kinase 5 (Homo sapiens, UniProt Q00535+Q96SW2). Kind of data set: Induction of CRBN-mediated CDK5 degradation in human U251 cells at 500 nM after 4 hrs by […]. Format: cell-based. The settings on record: 0.5 µM. Put shortly:
as §3

For data set [15], the target named is Protein cereblon/Dual specificity mitogen-activated protein kinase kinase 1 (Homo sapiens, UniProt Q02750+Q96SW2). Kind of data set: Induction of CRBN-mediated MEK1 degradation in human U251 cells at 500 nM after 4 hrs by immunoblot analysis. Format: cell-based. The settings on record: 0.5 µM.
The target of data set [16] is Protein cereblon/Cyclin-dependent kinase 6 (Homo sapiens, UniProt Q00534+Q96SW2). Kind of data set: Induction of CRBN-mediated CDK6 degradation in human U251 cells after 24 hrs by immunoblot analysis. Format: cell-based.
In data set [17] the test system is MCF7. Kind of data set: Antiproliferative activity against palbociclib-resistant human MCF7 cells with CDK6 gene amplification after 6 days by alamarBlue assay. Format: functional, cell-based. Summed up: (§4)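 Parental or palbociclib-resistant MCF-7 cells (CDK6-N2 or FAT1 knockout) exposed to serial concentrations of degrader for 6 days, then viability determined.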
(Alamar Blue is a resazurin reagent that responds to reducing activity.)

Data set [18] relates to MCF7. Kind of data set: Antiproliferative activity against Fat1 knockout human MCF7 cells after 6 days by alamarBlue assay. Format: functional, cell-based. Summed up:
as §4

Protein cereblon/Epidermal growth factor receptor, sequence (P00533 whole entry): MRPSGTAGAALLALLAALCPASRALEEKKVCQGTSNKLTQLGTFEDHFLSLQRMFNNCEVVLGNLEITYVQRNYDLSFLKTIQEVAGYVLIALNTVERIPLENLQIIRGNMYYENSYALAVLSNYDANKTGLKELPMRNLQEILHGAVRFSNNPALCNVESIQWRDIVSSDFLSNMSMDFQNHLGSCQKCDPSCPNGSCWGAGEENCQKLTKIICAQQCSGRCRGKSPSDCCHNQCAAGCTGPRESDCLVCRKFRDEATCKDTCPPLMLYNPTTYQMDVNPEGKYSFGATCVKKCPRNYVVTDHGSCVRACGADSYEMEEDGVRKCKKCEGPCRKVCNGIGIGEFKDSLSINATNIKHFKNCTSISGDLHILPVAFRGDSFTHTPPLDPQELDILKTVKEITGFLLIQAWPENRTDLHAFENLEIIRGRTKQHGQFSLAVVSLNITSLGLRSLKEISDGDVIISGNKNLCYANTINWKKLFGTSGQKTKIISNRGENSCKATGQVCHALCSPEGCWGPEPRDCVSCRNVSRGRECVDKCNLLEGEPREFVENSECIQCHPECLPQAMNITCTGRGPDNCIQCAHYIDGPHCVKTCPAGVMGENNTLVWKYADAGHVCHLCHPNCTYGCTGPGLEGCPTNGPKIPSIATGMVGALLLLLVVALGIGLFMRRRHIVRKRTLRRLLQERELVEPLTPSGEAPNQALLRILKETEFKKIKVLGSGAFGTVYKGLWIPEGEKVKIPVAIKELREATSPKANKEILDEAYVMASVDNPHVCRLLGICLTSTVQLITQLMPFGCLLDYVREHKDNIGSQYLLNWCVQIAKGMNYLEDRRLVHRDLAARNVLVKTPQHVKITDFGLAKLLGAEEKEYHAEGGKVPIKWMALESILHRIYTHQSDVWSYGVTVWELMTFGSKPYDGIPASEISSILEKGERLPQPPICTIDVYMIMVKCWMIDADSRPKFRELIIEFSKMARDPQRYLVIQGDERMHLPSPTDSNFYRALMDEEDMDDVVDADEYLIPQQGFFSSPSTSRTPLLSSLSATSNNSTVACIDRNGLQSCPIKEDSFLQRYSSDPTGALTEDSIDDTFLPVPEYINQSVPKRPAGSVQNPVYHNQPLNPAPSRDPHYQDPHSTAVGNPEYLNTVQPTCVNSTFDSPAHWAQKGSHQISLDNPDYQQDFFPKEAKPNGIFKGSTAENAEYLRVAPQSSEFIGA
Protein cereblon/Epidermal growth factor receptor, sequence (Q96SW2 whole entry): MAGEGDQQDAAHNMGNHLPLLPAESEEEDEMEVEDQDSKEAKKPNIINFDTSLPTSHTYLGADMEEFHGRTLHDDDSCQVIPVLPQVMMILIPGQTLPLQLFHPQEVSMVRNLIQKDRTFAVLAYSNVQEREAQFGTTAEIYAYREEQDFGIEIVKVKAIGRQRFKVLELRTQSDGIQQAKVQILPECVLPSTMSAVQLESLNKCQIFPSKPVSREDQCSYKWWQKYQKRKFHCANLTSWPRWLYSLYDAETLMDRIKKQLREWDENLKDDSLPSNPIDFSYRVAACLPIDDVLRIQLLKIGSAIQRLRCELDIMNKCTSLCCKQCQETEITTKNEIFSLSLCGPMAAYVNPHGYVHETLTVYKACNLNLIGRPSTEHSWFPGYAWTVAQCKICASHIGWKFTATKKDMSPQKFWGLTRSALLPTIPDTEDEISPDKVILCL
Protein cereblon/Cyclin-dependent kinase 1, sequence (P06493 whole entry): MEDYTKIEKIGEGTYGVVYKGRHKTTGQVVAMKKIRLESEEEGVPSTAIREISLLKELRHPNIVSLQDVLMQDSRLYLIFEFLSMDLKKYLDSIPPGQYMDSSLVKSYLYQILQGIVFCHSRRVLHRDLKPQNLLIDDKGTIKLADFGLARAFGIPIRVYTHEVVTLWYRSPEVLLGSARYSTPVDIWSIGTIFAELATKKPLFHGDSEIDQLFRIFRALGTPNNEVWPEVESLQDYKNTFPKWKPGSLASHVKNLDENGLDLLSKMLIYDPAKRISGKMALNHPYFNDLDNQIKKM
Protein cereblon/Cyclin-dependent kinase 1, sequence (Q96SW2 whole entry): as the sequence (Q96SW2 whole entry) above
Protein cereblon/Cyclin-dependent kinase 9, sequence (P50750 whole entry): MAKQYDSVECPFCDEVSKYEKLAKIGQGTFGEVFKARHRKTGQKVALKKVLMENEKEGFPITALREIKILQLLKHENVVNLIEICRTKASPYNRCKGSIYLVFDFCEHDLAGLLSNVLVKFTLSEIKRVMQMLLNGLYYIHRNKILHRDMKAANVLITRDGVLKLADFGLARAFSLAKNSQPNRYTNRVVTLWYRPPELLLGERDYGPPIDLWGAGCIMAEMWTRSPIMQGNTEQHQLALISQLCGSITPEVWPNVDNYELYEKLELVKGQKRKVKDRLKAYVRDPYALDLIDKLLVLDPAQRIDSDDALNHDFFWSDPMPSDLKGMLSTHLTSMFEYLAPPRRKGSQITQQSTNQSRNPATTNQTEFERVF
Protein cereblon/Cyclin-dependent kinase 9, sequence (Q96SW2 whole entry): as the sequence (Q96SW2 whole entry) above
Protein cereblon/Cyclin-dependent kinase 4, sequence (P11802 whole entry): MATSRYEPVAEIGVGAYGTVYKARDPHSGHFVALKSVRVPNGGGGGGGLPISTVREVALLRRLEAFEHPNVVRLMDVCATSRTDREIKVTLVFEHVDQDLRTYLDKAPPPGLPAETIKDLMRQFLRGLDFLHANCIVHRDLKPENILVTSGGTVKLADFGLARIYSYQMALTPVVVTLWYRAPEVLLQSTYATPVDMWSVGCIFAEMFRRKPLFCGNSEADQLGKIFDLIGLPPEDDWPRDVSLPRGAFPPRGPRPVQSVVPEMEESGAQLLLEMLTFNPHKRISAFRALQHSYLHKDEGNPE
Protein cereblon/Cyclin-dependent kinase 4, sequence (Q96SW2 whole entry): as the sequence (Q96SW2 whole entry) above
Protein cereblon/G1/S-specific cyclin-D1, sequence (P24385 whole entry): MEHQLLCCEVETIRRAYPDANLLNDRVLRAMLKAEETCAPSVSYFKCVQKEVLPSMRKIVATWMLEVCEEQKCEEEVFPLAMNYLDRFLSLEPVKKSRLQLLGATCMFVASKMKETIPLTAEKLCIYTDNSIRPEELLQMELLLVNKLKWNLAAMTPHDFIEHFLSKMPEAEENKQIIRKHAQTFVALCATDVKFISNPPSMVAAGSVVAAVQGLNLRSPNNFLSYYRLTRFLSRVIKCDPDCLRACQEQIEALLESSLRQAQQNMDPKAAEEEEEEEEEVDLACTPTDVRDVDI
Protein cereblon/G1/S-specific cyclin-D1, sequence (Q96SW2 whole entry): as the sequence (Q96SW2 whole entry) above
Protein cereblon/Cyclin-dependent kinase 5, sequence (Q00535 whole entry): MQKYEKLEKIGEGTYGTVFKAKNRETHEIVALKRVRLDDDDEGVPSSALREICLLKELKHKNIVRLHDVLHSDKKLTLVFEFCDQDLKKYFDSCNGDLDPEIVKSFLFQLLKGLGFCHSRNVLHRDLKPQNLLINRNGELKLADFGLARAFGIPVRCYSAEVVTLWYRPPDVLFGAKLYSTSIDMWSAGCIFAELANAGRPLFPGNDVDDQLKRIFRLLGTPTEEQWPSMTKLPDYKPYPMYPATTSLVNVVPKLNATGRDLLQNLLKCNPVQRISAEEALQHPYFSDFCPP
Protein cereblon/Cyclin-dependent kinase 5, sequence (Q96SW2 whole entry): as the sequence (Q96SW2 whole entry) above
Protein cereblon/Cyclin-dependent kinase 6, sequence (Q00534 whole entry): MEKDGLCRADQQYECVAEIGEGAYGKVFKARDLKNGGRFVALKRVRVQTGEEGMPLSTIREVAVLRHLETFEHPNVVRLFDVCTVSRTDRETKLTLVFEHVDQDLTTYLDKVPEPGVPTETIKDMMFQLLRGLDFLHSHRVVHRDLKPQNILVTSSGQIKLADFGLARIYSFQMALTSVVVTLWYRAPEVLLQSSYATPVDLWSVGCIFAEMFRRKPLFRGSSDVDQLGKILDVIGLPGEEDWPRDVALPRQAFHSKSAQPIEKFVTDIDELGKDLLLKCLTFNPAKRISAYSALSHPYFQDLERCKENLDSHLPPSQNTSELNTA
Protein cereblon/Cyclin-dependent kinase 6, sequence (Q96SW2 whole entry): as the sequence (Q96SW2 whole entry) above
Protein cereblon/Dual specificity mitogen-activated protein kinase kinase 1, sequence (Q02750 whole entry): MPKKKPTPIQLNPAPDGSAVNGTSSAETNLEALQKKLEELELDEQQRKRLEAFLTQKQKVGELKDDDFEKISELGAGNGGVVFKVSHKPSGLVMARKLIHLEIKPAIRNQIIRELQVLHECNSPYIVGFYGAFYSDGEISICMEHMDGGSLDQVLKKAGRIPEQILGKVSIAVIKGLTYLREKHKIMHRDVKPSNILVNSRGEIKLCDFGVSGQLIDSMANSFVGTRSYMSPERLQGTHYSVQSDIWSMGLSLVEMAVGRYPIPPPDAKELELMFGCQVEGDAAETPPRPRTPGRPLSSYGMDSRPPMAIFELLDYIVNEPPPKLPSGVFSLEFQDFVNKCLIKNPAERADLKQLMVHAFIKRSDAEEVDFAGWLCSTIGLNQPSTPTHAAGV
Protein cereblon/Dual specificity mitogen-activated protein kinase kinase 1, sequence (Q96SW2 whole entry): as the sequence (Q96SW2 whole entry) above

`CCN1C(=O)CCC(N2C(=O)c3cccc(NCCOCCn4cc(CN5CCN(c6ccc(Nc7ncc8c(C)c(C(C)=O)c(=O)n(C9CCCC9)c8n7)nc6)CC5)nn4)c3C2=O)C1=O` (stereo not given): the outcome in data set [1], in [2], in data set [3], in data set [4], in data set [5] and in data set [6] was inactive.
Turning to `CCN1C(=O)CCC(N2C(=O)c3cccc(NCCOCCOCCn4cc(CN5CCN(c6ccc(Nc7ncc8c(C)c(C(C)=O)c(=O)n(C9CCCC9)c8n7)nc6)CC5)nn4)c3C2=O)C1=O` (stereo not given), the outcome in data set [1], in data set [2], in [3], in data set [4], in [5] and in data set [6] was inactive.
Take `CC(=O)c1c(C)c2cnc(Nc3ccc(N4CCNCC4)cn3)nc2n(C2CCCC2)c1=O` [PALBOCICLIB]: the outcome in [1], in data set [2], in [3] and in [6] was Active. Moreover, the IC50 in data set [7] worked out at 45 nM; in data set [5], 200 nM.
Consider `CC(=O)c1c(C)c2cnc(Nc3ccc(N4CCN(Cc5cn(CCOCCNc6cccc7c6C(=O)N(C6CCC(=O)NC6=O)C7=O)nn5)CC4)cn3)nc2n(C2CCCC2)c1=O` (stereo not given), for which the outcome in data set [1], in data set [2], in data set [3], in data set [17], in data set [18] and in [6] was Active. In addition, the Activity entry in [8], in data set [9], in data set [11], in [12], in data set [13] and in [14] was “Not Active” throughout. Further, in data set [15], the Activity entry is on record as “Not Active”. The DC50 in data set [10] is 150 to 180 nM; in data set [16] it was 2.1 nM. Moreover, the IC50 in [7] worked out at 8 nM; in data set [5], 10 nM.
